Results pooled from the literature.
Protocols differ between the studies behind these lines.
Target: Serine/threonine-protein kinase Nek10 (NEK10, Homo sapiens, UniProt Q6ZWH5)
Sequence (Q6ZWH5 1-1172, as in one of the studies): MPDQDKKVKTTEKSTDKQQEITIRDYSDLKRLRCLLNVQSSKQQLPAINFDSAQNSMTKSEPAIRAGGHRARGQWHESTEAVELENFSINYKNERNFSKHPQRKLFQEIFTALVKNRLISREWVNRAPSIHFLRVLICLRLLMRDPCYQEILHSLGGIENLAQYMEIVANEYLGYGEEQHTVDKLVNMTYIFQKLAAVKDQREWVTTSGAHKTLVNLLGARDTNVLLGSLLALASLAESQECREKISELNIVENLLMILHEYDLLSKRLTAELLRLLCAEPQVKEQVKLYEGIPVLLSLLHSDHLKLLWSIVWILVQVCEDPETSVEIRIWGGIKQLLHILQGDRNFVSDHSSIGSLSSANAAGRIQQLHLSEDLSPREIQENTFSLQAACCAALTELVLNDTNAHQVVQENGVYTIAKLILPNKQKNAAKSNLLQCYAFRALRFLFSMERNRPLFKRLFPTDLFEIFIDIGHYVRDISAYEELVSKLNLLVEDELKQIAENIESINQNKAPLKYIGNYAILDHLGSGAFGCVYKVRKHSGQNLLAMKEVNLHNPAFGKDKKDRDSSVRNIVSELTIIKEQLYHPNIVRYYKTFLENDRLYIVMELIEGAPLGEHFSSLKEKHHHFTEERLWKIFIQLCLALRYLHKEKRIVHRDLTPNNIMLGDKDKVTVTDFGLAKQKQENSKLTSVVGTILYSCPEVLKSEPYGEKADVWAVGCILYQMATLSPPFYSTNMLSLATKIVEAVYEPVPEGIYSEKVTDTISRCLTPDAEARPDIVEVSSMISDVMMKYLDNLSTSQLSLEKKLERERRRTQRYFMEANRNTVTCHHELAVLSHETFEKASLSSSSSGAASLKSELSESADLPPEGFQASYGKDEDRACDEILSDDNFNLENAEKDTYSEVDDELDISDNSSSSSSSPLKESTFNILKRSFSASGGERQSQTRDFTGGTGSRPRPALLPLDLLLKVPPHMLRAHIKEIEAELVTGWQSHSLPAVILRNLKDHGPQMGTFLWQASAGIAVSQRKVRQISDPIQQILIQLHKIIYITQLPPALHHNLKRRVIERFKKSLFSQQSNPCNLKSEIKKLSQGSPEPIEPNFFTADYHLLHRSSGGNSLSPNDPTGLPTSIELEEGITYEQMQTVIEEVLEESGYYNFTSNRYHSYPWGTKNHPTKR

O=C(Nc1c[nH]nc1C(=O)NC1CCNCC1)c1cc(F)cc(F)c1 — remaining binding (binding, competition with immobilised ligand; 1 µM): 100%
C=CC(=O)N1CCC(C(=O)NCC(=O)N2CCN(c3nc(-c4cnc(N)nc4C(F)F)nc(N4CCOCC4)n3)CC2)CC1 — remaining binding (binding, competition with immobilised ligand; 1 µM): 76%
CN(C)c1nccc(-c2cnn3ncccc23)n1 — remaining binding (binding; 1 µM): 100%
O=C(Nc1cccnn1)N1CCC(=Cc2cccc(Oc3ccc(C(F)(F)F)cn3)c2)CC1 — remaining binding (cell-free assay, competition with immobilised ligand; 1 µM): 100%
c1cncc(-c2cccc(Nc3nccc(NC4CCCCC4)n3)c2)c1 — remaining binding (binding, competition with immobilised ligand; 10 µM): 1.6%
O=C(NCCCN1CCOCC1)c1ccc(Nc2ncc(Cl)c(-c3ccc(Cl)s3)n2)cc1 — remaining binding (binding, competition with immobilised ligand; 1 µM): 48%
CNC(=O)[C@@H]1CC[C@@H](n2c(-c3ccc4cnccc4c3)nc3ccc(C(=O)NCc4cccc(C(N)=O)c4)cc32)C1 — remaining binding (binding, competition with immobilised ligand; 1 µM): 92%
C[C@H]1CCN(c2nccc(-c3cnn4ncccc34)n2)C1 — remaining binding (binding; 1 µM): 91%
COc1cccc(CNC(=O)c2nc3scc(COCc4ccc(C(=O)O)cc4)c3c(=O)[nH]2)c1 — remaining binding (cell-free assay, competition with immobilised ligand; 1 µM): 61.7%
Cc1cnc(Nc2ccc(C(=O)N3CCC(N4CCCC4)CC3)cc2)nc1-c1cc2ccccc2s1 — remaining binding (binding, competition with immobilised ligand; 1 µM): 71%
CC1CCCN1c1nccc(-c2cnn3ncccc23)n1 (stereo not drawn) — remaining binding (binding; 1 µM): 100%
O=C(c1ccc(Nc2ncc(Cl)c(-c3ccc(Cl)s3)n2)cc1)N1CCC(N2CCCC2)CC1 — remaining binding (binding, competition with immobilised ligand; 1 µM): 30%
CN(C)c1ncnc(-c2ccc3nc(Nc4cc(CN5CCN(C(=O)CC(F)(F)F)CC5)ccn4)[nH]c3c2)c1Cl — remaining binding (cell-free assay, competition with immobilised ligand; 1 µM): 72%
COc1ncc2cc3ccccc3nc2c1C#N — remaining binding (cell-free assay, competition with immobilised ligand; 5 µM): 98%
CNC(=O)c1ccc(Nc2ncc(C(F)(F)F)c(NCc3nccnc3N(C)S(C)(=O)=O)n2)cc1 — remaining binding (cell-free assay, competition with immobilised ligand; 0.1 µM): 100%
C[C@@H](c1ccc(-n2cnc3c(N)ncnc32)cc1)N1CCc2nn(C)c(Cc3ccccc3)c2C1=O — remaining binding (binding, competition with immobilised ligand; 0.1 µM): 80%
CN(C)c1nccc(-c2cnc3ncccn23)n1 — remaining binding (binding; 1 µM): 59%
CCOCCn1cc(C(=O)Nc2ccc(-n3nc(-c4cccnc4)cc3C(F)(F)F)cn2)ccc1=O — remaining binding (cell-free assay, competition with immobilised ligand; 1 µM): 94%
